The source of these data is ChEMBL document CHEMBL1141713, “Bisphosphonate inhibitors of ATP-mediated HIV-1 reverse transcriptase catalyzed excision of chain-terminating 3'-azido, 3'-deoxythymidine: a QSAR investigation” (Bioorg Med Chem, 2008).

Data set [1] in a line: Inhibition of the ATP-mediated HIV1 reverse transcriptase D67N/K70R/T215F/K219Q mutant catalyzed 3'-azido, 3'-deoxythymidine excision from AZT-terminated DNA primers. Set-up: species or system Human immunodeficiency virus 1. The essentials: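 TAM-RT incubated with 5′-³²P-labeled 57/19 heteropolymeric DNA T/P whose 20 nt primer was chain-terminated with AZTMP (RT:T/P 4:1), in 50 mM Tris-HCl pH 8.0, 50 mM KCl, with or without varying bisphosphonate. Started with 10 mM MgCl₂ + 3.0 mM ATP, inorganic pyrophosphatase included. Timed aliquots quenched in formamide/EDTA dye. 20 nt and 19 nt excision product resolved on denaturing gel, quantified by phosphorimaging; IC₅₀.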

The nature of data set [2]: Toxicity against human MCF7 cells assessed as growth inhibition by broth microdilution method. It counts as cell-based. An outline of the steps: (§1)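 Cells grown in RPMI-1640 with 2mM L-glutamine and 10% FBS at 37°C, 5% CO₂. Seeded at 5,000 cells/well and exposed to compounds in half-log serial dilution, 316μM–10nM (100μM–10nM when the DMSO stock was used), for 4 days. Read-out by MTT, absorbance at 600nm. IC₅₀ fitted to a rectangular hyperbola with Imax fixed at 100%.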

Data set [3] is described as follows: Toxicity against human SF268 cells assessed as growth inhibition by broth microdilution method. It counts as cell-based, SF-268. An outline of the steps: as §1
(In general: Broth dilution looks for growth in wells or tubes with falling amounts of substance.)

A short description of data set [4]: Toxicity against human NCI-H460 cells assessed as growth inhibition by broth microdilution method. It counts as cell-based. An outline of the steps:
as §1

For data set [5], the system named is Human immunodeficiency virus 1. Description: Inhibition of the ATP-mediated HIV1 reverse transcriptase D67N/K70R/T215F/K219Q mutant catalyzed DNA synthesis.

Calls of active or inactive are those of the source. The calls are words filed in the database; no cut-off is given here. Bounds are passed on as bounds.

Take `NCCCCCC(O)(P(=O)(O)O)P(=O)(O)O` [NERIDRONIC ACID]: in data set [1], the IC50 – broadly, the midpoint of a concentration-inhibition curve – is 302 µM and the negative-log IC50 (pIC50) (in general, −log10 of the IC50, conventionally taken in molar units) stood at 3.5.

Take `O=P(O)(O)C(Nc1cccc(-c2ccc(F)c(F)c2)c1)P(=O)(O)O`: the half-inhibitory concentration (IC50) in data set [1] is 2.1 µM; in data set [2], greater than 300 µM; in data set [3] it was greater than 300 µM; in data set [4], greater than 300 µM. Besides, the pIC50 in data set [1] is 5.7. Also, in data set [5], the result was inactive.

Consider `COc1cccc(CC(O)(P(=O)(O)O)P(=O)(O)O)c1`, for which the half-inhibitory concentration (IC50) in data set [1] was 5.4 µM; in data set [2], greater than 300 µM; in data set [3], greater than 300 µM; in data set [4], greater than 300 µM. In addition, the pIC50 in data set [1] is listed as 5.3. In addition, the outcome in data set [5] was inactive.

Regarding `COc1ccc(-c2ccc(CC(O)(P(=O)(O)O)P(=O)(O)O)cc2)cc1`, in data set [1], the 50% inhibitory concentration (IC50) turned out to be 5.2 µM and the pIC50 worked out at 5.3. In addition, the result in data set [5] was inactive.

Take `Nc1ccccc1CC(O)(P(=O)(O)O)P(=O)(O)O`: the 50% inhibitory concentration (IC50) in data set [1] worked out at 38 µM; in data set [2], 205 µM; in data set [3], 186 µM; in data set [4], 187 µM. In data set [1], the negative logarithm of the IC50 (pIC50) stood at 4.4. Also, in data set [5], the outcome was inactive.

For `O=P(O)(O)C(O)(Cc1cccc(-c2cc(F)ccc2F)c1)P(=O)(O)O`, the half-maximal inhibitory concentration (IC50) stood at 1.5 µM in data set [1], 165 µM in data set [2], 122 µM in data set [3] and 141 µM in data set [4]. The compound further returned a negative logarithm of the IC50 (pIC50) in data set [1] of 5.8. The outcome in data set [5] was inactive.

In the case of `O=P(O)(O)C(O)(Cc1cccc(Oc2ccccc2)c1)P(=O)(O)O`, the 50% inhibitory concentration (IC50) in data set [1] came out at 3.3 µM; in data set [2], 188 µM; in data set [3], 176 µM; in data set [4] it was 212 µM. In data set [1], the negative-log IC50 (pIC50) amounted to 5.5. Also, the result in data set [5] was inactive.

In data set [1], `O=P(O)(O)C(Nc1ccc(-c2ccccc2)cc1)P(=O)(O)O` gave an IC50 of 302 µM and a pIC50 of 3.5.

On to `O=P(O)(O)C(O)(Cc1cccc(-c2ccc(F)cc2)c1)P(=O)(O)O`, for which the IC50 in data set [1] was determined as 1.9 µM; in data set [2] it was 173 µM; in data set [3], 224 µM; in data set [4] it was 175 µM. This compound also showed a pIC50 in data set [1] of 5.7. The result in data set [5] was inactive.

`O=P(O)(O)C(O)(Cc1ccc(-c2ccc(F)cc2)cc1)P(=O)(O)O`: the 50% inhibitory concentration (IC50) is 2.9 µM in data set [1], greater than 300 µM in data set [2], greater than 300 µM in data set [3] and greater than 300 µM in data set [4]. The pIC50 in data set [1] worked out at 5.5. The outcome in data set [5] was inactive.

In data set [1], `CCCCCCCCC(O)(P(=O)(O)O)P(=O)(O)O` had an IC50 of 302 µM and a pIC50 of 3.5.

In data set [1], `O=P(O)(O)C(O)(C[n+]1ccccc1)P(=O)(O)O` had an IC50 of 302 µM and a negative-log IC50 (pIC50) of 3.5.

Consider `CN(C)c1ccccc1CC(O)(P(=O)(O)O)P(=O)(O)O`, for which the 50% inhibitory concentration (IC50) was 51.3 µM in data set [1], greater than 300 µM in data set [2], greater than 300 µM in data set [3] and greater than 300 µM in data set [4]. For the same compound, the negative-log IC50 (pIC50) in data set [1] was determined as 4.3. In data set [5], the outcome was inactive.

For `CCCCCCCCCCCC(O)(P(=O)(O)O)P(=O)(O)O`, in data set [1], it took 302 µM to reach half-maximal inhibition (IC50) and the negative-log IC50 (pIC50) was 3.5.

As to `O=P(O)(O)C(O)(Cc1cccc(-c2ccc(F)c(F)c2)c1)P(=O)(O)O`, the IC50 in data set [1] amounted to 1 µM; in data set [2] it was 225 µM; in data set [3] it was 236 µM; in data set [4], 253 µM. The same compound came in with a negative logarithm of the IC50 (pIC50) in data set [1] of 6. In addition, the result in data set [5] was inactive.

In the case of `O=P(O)(O)C(O)(Cc1ccc(-c2ccc(Cl)cc2)cc1)P(=O)(O)O`, the IC50 in data set [1] was 3.9 µM; in data set [2], greater than 100 µM; in data set [3], greater than 100 µM; in data set [4], greater than 100 µM. The negative logarithm of the IC50 (pIC50) in data set [1] stood at 5.4. Also, the outcome in data set [5] was inactive.

Turning to `O=P(O)(O)C(O)(Cc1cccc2ccccc12)P(=O)(O)O`, the IC50 stood at 1.3 µM in data set [1], 259 µM in data set [2], 225 µM in data set [3] and 248 µM in data set [4]. For the same compound, in data set [1], the pIC50 amounted to 5.9. For the same compound, the result in data set [5] was inactive.

In data set [1], `CCCCCCc1ccc(NC(P(=O)(O)O)P(=O)(O)O)cc1` yielded an IC50 of 302 µM and a negative logarithm of the IC50 (pIC50) of 3.5.

`O=P(O)(O)C(O)(Cc1cccc(-c2ccc(Cl)cc2)c1)P(=O)(O)O`: the half-maximal inhibitory concentration (IC50) in data set [1] amounted to 0.9 µM; in data set [2], 41 µM; in data set [3], 48 µM; in data set [4], 39 µM. In data set [1], this compound gave a negative-log IC50 (pIC50) of 6.1. In addition, the outcome in data set [5] was inactive.

Turning to `O=P(O)(O)C(Nc1ccc(Cc2ccccc2)cc1)P(=O)(O)O`, the IC50 in data set [1] was 3.5 µM; in data set [2], greater than 100 µM; in data set [3], greater than 100 µM; in data set [4] it was greater than 100 µM. Moreover, the pIC50 in data set [1] stood at 5.5. Besides, in data set [5], the outcome was inactive.

With `O=P(O)(O)C(Nc1cccc(-c2ccc(F)cc2F)c1)P(=O)(O)O`, the IC50 was 3.9 µM in data set [1], greater than 300 µM in data set [2], greater than 300 µM in data set [3] and greater than 300 µM in data set [4]. In data set [1], this compound returned a pIC50 of 5.4. Besides, the result in data set [5] was inactive.

Regarding `O=P(O)(O)C(Nc1cccc(-c2ccccc2)c1)P(=O)(O)O`, the IC50 was 3.2 µM in data set [1], 289 µM in data set [2], 269 µM in data set [3] and 253 µM in data set [4]. Further, the negative-log IC50 (pIC50) in data set [1] was determined as 5.5. The result in data set [5] was inactive.

In data set [1], `CCCCCCCc1ccc(NC(P(=O)(O)O)P(=O)(O)O)cc1` showed an IC50 of 302 µM and a pIC50 of 3.5.

As to `CCCCCCCCCC(O)(P(=O)(O)O)P(=O)(O)O`, in data set [1], the concentration for half-maximal inhibition (IC50) amounted to 302 µM and the pIC50 was 3.5.

`O=P(O)(O)C(Nc1cccc(Br)c1)P(=O)(O)O`: the IC50 in data set [1] is 1 µM; in data set [2], greater than 300 µM; in data set [3], greater than 300 µM; in data set [4], greater than 300 µM. This compound came in with a negative logarithm of the IC50 (pIC50) in data set [1] of 6. For the same compound, the outcome in data set [5] was inactive.

As to `O=P(O)(O)C(O)(Cc1ccc(Cl)c(Cl)c1)P(=O)(O)O`, the half-inhibitory concentration (IC50) in data set [1] was found to be 0.5 µM; in data set [2] it was 213 µM; in data set [3], 208 µM; in data set [4], 241 µM. Moreover, the negative logarithm of the IC50 (pIC50) in data set [1] was 6.3. Moreover, the outcome in data set [5] was inactive.

In data set [1], `CN(CCCc1ccccc1)CCC(O)(P(=O)(O)O)P(=O)(O)O` displayed a 50% inhibitory concentration (IC50) of 302 µM and a negative logarithm of the IC50 (pIC50) of 3.5.

With `Cc1ccc(NC(P(=O)(O)O)P(=O)(O)O)cc1-c1ccccc1`, the IC50 was found to be 5 µM in data set [1], 296 µM in data set [2], 297 µM in data set [3] and 301 µM in data set [4]. Besides, the negative-log IC50 (pIC50) in data set [1] is 5.3. For the same compound, the outcome in data set [5] was inactive.

With `COc1ccc(-c2cccc(CC(O)(P(=O)(O)O)P(=O)(O)O)c2)cc1`, the half-maximal inhibitory concentration (IC50) was 2.4 µM in data set [1], 128 µM in data set [2], 139 µM in data set [3] and 118 µM in data set [4]. The same compound displayed a pIC50 in data set [1] of 5.6. In addition, the result in data set [5] was inactive.

In data set [1], `O=P(O)(O)C(O)(Cc1ccccc1)P(=O)(O)O` showed an IC50 of 302 µM and a pIC50 of 3.5.

For the compound `O=P(O)(O)C(Nc1cccc(-c2cc(F)cc(F)c2)c1)P(=O)(O)O`, the IC50 is 2.2 µM in data set [1], greater than 100 µM in data set [2], greater than 100 µM in data set [3] and greater than 100 µM in data set [4]. Moreover, in data set [1], the pIC50 worked out at 5.7. Moreover, the result in data set [5] was inactive.

For the compound `COCc1cccc(NC(P(=O)(O)O)P(=O)(O)O)c1`, the half-maximal inhibitory concentration (IC50) in data set [1] was 9.5 µM; in data set [2] it was greater than 300 µM; in data set [3] it was greater than 300 µM; in data set [4], greater than 300 µM. In data set [1], this compound came in with a pIC50 of 5. For the same compound, in data set [5], the outcome was inactive.

For the compound `O=P(O)(O)C(CNc1ccc(-c2ccccc2)cc1)P(=O)(O)O`, the concentration for half-maximal inhibition (IC50) in data set [1] is 4.6 µM; in data set [2] it was 84 µM; in data set [3] it was 95 µM; in data set [4] it was 95 µM. For the same compound, the negative-log IC50 (pIC50) in data set [1] is given as 5.3. In addition, the outcome in data set [5] was inactive.

`O=P(O)(O)C(CNc1cccc(-c2ccccc2)c1)P(=O)(O)O`: the IC50 in data set [1] was 11.2 µM; in data set [2], greater than 300 µM; in data set [3], greater than 300 µM; in data set [4], greater than 300 µM. In addition, the pIC50 in data set [1] is 5. The result in data set [5] was inactive.

Regarding `O=P(O)(O)C(Nc1cccc(CO)c1)P(=O)(O)O`, the IC50 in data set [1] is 7.9 µM; in data set [2] it was greater than 300 µM; in data set [3], greater than 300 µM; in data set [4] it was greater than 300 µM. Moreover, the negative logarithm of the IC50 (pIC50) in data set [1] is 5.1. In addition, the result in data set [5] was inactive.
